Legend:
[1] = tested on: Hepatitis C virus; assay: Inhibition of HCV 1b in Huh7 cells by replicon assay; assay type: functional, organism-based, Hepacivirus hominis; conditions: Huh-7
Outline: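 Huh-7-derived line 2209-23 stably carrying a bicistronic HCV genotype 1b replicon with a renilla luciferase reporter. Replication was read out by the reporter. The EC50 is the concentration reducing HCV replication by 50%.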

[2] = Cytotoxicity activity against Huh7 cells by WST assay; assay type: cell-based, Huh-7; conditions: human
Outline: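 Cytotoxicity was read out as the CC50, the concentration lowering cell viability by 50%, from a WST viability readout. Cells were the HCV replicon cell line 2209-23, derived from Huh-7 and carrying a stable genotype 1b bicistronic replicon with a renilla luciferase reporter.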

## CCOC(=O)[C@H](C)NP(=O)(OC[C@@]1(N=[N+]=[N-])O[C@@H](n2cnc3c(N)ncnc32)[C@H](O)[C@@H]1O)Oc1ccccc1 (some centres undefined)
[1]
  EC50: 1.5 µM
[2]
  CC50: > 100 µM

## C[C@H](NP(=O)(OC[C@@]1(N=[N+]=[N-])O[C@@H](n2cnc3c(N)ncnc32)[C@H](O)[C@@H]1O)Oc1ccccc1)C(=O)OCc1ccccc1 (some centres undefined)
[1]
  EC50: 4 µM
[2]
  CC50: > 100 µM

## [N-]=[N+]=N[C@]1(CO)O[C@@H](n2cnc3c(N)ncnc32)[C@H](O)[C@@H]1O
[1]
  EC50: > 100 µM
[2]
  CC50: > 100 µM

## C[C@H](NP(=O)(OC[C@@]1(N=[N+]=[N-])O[C@@H](n2cnc3c(N)ncnc32)[C@H](O)[C@@H]1O)Oc1cccc2ccccc12)C(=O)OCc1ccccc1 (some centres undefined)
[1]
  EC50: 0.22 µM
[2]
  CC50: > 100 µM

## CCOC(=O)[C@H](C)NP(=O)(OC[C@@]1(N=[N+]=[N-])O[C@@H](n2cnc3c(N)ncnc32)[C@H](O)[C@@H]1O)Oc1cccc2ccccc12 (some centres undefined)
[1]
  EC50: 0.59 µM
[2]
  CC50: > 100 µM

## C[C@H](NP(=O)(OC[C@@]1(N=[N+]=[N-])O[C@@H](n2cnc3c(N)ncnc32)[C@H](O)[C@@H]1O)Oc1ccccc1)C(=O)OC(C)(C)C (some centres undefined)
[1]
  EC50: > 100 µM
[2]
  CC50: > 100 µM

## C[C@H](NP(=O)(OC[C@@]1(N=[N+]=[N-])O[C@@H](n2cnc3c(N)ncnc32)[C@H](O)[C@@H]1O)Oc1cccc2ccccc12)C(=O)OC(C)(C)C (some centres undefined)
[1]
  EC50: > 100 µM
[2]
  CC50: > 100 µM
